Seven compounds from ChEMBL document CHEMBL1143227, “Design, synthesis, and in vitro activity of peptidomimetic inhibitors of myeloid differentiation factor 88” (J Med Chem, 2008) can be followed below.

Activity calls are given as the source filed them. No cut-off for these calls is given here.

Data set [1] addresses Myeloid differentiation primary response protein MyD88 (Homo sapiens) (UniProt Q99836). As to the kind of experiment: Inhibition of MyD88 homodimerization by yeast two-hybrid assay. Put shortly:
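Yeast AH109 is cotransformed with AD-MyD88 and BD-MyD88, grown overnight at 30 °C in SGd/-Leu/-Trp, then diluted 1/20 into SGd/-Ade/-His/-Leu/-Trp with compound at a final 100 µM in oxygen-sensor plates. Growth at 30 °C is read by fluorescence (ex 485/em 630 nm, bottom read) every 90 min for 25 readings. Signal is normalized to initial well fluorescence, and growth curves are described by seven curve parameters.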

The test system of data set [2] is HeLa. Description: Inhibition of IL-1-alpha-induced NF-kappaB activation in human HeLa cells at 100 uM. Type of data set: functional. Put shortly: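 HeLa cells are grown in EMEM with 2 mM glutamine, 1% nonessential amino acids, 7.5% FBS and pen/strep. They are seeded at 3 × 10⁵/well, left overnight, then switched to serum-free EMEM. Compound (DMSO, final 100 µM) is added for 6 h at 37 °C, then recombinant human IL-1 5 ng/mL for 30 min. Activated p65 in about 10 µg lysate protein is read by TransAM colorimetric ELISA (A450). % inhibition uses stimulated and unstimulated controls with and without compound.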

The next data set relates to Mus musculus. As to the kind of experiment: Decrease in IL-1-beta-dependent IL6 production in mouse at 50 to 200 mg/kg. Type of data set: functional, organism-based.
Data set [3] relates to HeLa. As to the kind of experiment: Toxicity against human HeLa cells at 4 uM by MTT assay. It is filed as cell-based.
In data set [4] the test system is HeLa. Description: Toxicity against human HeLa cells at 8 uM by MTT assay. Type of data set: cell-based.
The test system of data set [5] is HeLa. As to the kind of experiment: Toxicity against human HeLa cells at 10 uM by MTT assay. Type of data set: cell-based.
In data set [6] the test system is HeLa. Description: Toxicity against human HeLa cells at 20 uM by MTT assay. Type of data set: cell-based.
Data set [7] has as its system HeLa. As to the kind of experiment: Inhibition of IL-1-alpha-induced NF-kappaB activation in human HeLa cells at 4 uM. It is filed as functional.
The subject of data set [8] is HeLa. As to the kind of experiment: Inhibition of IL-1-alpha-induced NF-kappaB activation in human HeLa cells at 8 uM. It is filed as functional.
Data set [9] has as its system HeLa. Description: Inhibition of IL-1-alpha-induced NF-kappaB activation in human HeLa cells at 10 uM. It is filed as functional.
In data set [10] the test system is HeLa. As to the kind of experiment: Inhibition of IL-1-alpha-induced NF-kappaB activation in human HeLa cells at 20 uM. It is filed as functional.

Chain of Myeloid differentiation primary response protein MyD88 (Homo sapiens) (Q99836 whole entry): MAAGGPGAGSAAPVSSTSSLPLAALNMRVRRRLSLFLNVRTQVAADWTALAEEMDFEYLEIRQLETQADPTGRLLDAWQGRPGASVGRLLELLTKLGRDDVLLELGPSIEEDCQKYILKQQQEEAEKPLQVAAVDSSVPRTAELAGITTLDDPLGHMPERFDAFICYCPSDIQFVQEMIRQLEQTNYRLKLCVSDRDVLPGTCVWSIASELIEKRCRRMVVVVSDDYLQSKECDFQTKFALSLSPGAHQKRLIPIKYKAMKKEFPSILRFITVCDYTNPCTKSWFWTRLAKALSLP

With `N=C(N)NCCCCNC(=O)c1ccc2cc(NC(=O)CN3C(=O)[C@@H]4C[C@@H](O)CN4C(=O)c4ccccc43)ccc2c1`, in data set [1], the outcome was Active. This compound also had an inhibition at 100 µM in the data set with HeLa [2] of 24%.
`CC(C)[C@H](NC(=O)CCc1ccccc1)C(=O)N1CCCC1` returned an inhibition at 100 µM in the data set on HeLa [2] of 31%.
`NC(=O)[C@H]1CCS[C@@H]2C[C@]3(CCCN3C(=O)c3nc(NC(=O)COc4ccc(Cl)cc4)n[nH]3)C(=O)N12`: in data set [1], the result was Active. In addition, the inhibition at 100 µM with HeLa [2] is 17%.
As for `NC(=O)[C@H]1CCS[C@@H]2C[C@]3(CCCN3C(=O)Cc3ccc(NC(=O)COc4ccc(Cl)cc4Cl)cc3)C(=O)N12`, the outcome (in data set [1]; with Mus musculus) was Active. This compound also returned an inhibition at 100 µM in the data set on HeLa [2] of 26%.
As for `NC(=O)CN1CCC[C@]2(CCCN2C(=O)CCNC(=O)c2ccc(NC(=O)Cc3cccc4ccccc34)cc2)C1=O`, in [1], the outcome was Active. In addition, at 100 µM the inhibition in the data set with HeLa [2] was 18%.
As to `Cc1cnc(C(=O)Nc2ccc(C(=O)NCCC(=O)N3CCC[C@]34C[C@H]3SCC[C@H](C(N)=O)N3C4=O)cc2)cn1`, in data set [1], the outcome was Active. The compound also had an inhibition at 100 µM in the data set with HeLa [2] of 23%.
`CC(C)(C)c1ccc(S(=O)(=O)/C=C/C#N)cc1` [BAY-11-7085]: the Activity in the data set on HeLa [3] came to 0%; in the data set on HeLa [4], 0%; in the data set with HeLa [5], 4%; in the data set with HeLa [6] it was 41%. Also, at 4 µM the inhibition with HeLa [7] was 0%. Besides, in the data set on HeLa [8], at 8 µM the inhibition was 35%. In addition, in the data set with HeLa [9], 10 µM produced 44% inhibition. In the data set on HeLa [10], this compound showed an inhibition at 20 µM of 65%.
